{"source": "ChEMBL document CHEMBL2331364", "about": "“A synthetic dolastatin 10 analogue suppresses microtubule dynamics, inhibits cell proliferation, and induces apoptotic cell death” (J Med Chem, 2013)", "key": {"Homo sapiens [1]": {"species": "Homo sapiens", "test": "Inhibition of microtubule (unknown origin) assembly at 1 uM incubated for 15 mins prior to GTP addition measured for 30 mins by 90 degree light scattering-based fluorescence spectrophotometric method", "summary_of_the_method": "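MAP-rich tubulin (1 mg/mL) was preincubated with 1, 3, 5 or 10 μM in PEM buffer (25 mM Pipes pH 6.8, 3 mM MgCl2, 1 mM EGTA) for 15 min on ice. GTP (1 mM) was then added and assembly monitored by 90° light scattering at 400 nm for 30 min at 37 °C.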"}, "HeLa [2]": {"tested_on": "HeLa", "test": "Induction of apoptosis in human HeLa cells assessed as procaspase-3 activation at 30 nM after 24 hrs by Western blot analysis", "format": "functional, cell-based", "summary_of_the_method": "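HeLa cells were treated with vehicle or 30 nM for 24 h and washed twice in PBS. Lysates were Western blotted with antibodies to JNK1, phospho-JNK, procaspase-3 and PARP.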"}, "HeLa [3]": {"tested_on": "HeLa", "test": "Inhibition of microtubule-kinetochore attachment in human HeLa cells assessed as Mad2 accumulation at kinetochoric region at 15 to 45 nM after 24 hrs by Hoechst 33258 dye-based Hec1 staining assay", "format": "cell-based"}, "MCF7 [4]": {"tested_on": "MCF7", "test": "Inhibition of microtubule (unknown origin) dynamics in GFP-tubulin transfected human MCF7 cells assessed as increase in microtubule rescue frequency at 15 nM by confocal laser scanning microscopy relative to control", "format": "cell-based", "summary_of_the_method": "(§1)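 EGFP-tubulin-transfected MCF-7 cells grown in EMEM with 10% FBS at 37 °C in 5% CO2, exposed to 15 nM compound (DMSO vehicle) or vehicle. Individual microtubules were followed by time-lapse confocal laser scanning microscopy and life-history traces were recorded. Kinetic parameters were derived from these traces, 20 microtubules per condition. Significance was tested by one-way ANOVA.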"}, "MCF7 [5]": {"tested_on": "MCF7", "test": "Inhibition of microtubule (unknown origin) dynamics in GFP-tubulin transfected human MCF7 cells assessed as decrease in microtubule dynamicity at 15 nM by confocal laser scanning microscopy relative to control", "format": "cell-based", "summary_of_the_method": "(§2)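 EGFP-tubulin transfected MCF-7 cells were treated with vehicle or 15 nM, and individual microtubules were tracked by confocal laser scanning microscopy, 20 microtubules per condition. Life-history parameters were derived as previously described. Significance was tested by one-way ANOVA.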"}, "MCF7 [6]": {"tested_on": "MCF7", "test": "Inhibition of microtubule (unknown origin) dynamics in GFP-tubulin transfected human MCF7 cells assessed as increase in microtubule pause time at 15 nM by confocal laser scanning microscopy relative to control", "format": "cell-based", "summary_of_the_method": "as §1"}, "MCF7 [7]": {"tested_on": "MCF7", "test": "Inhibition of microtubule (unknown origin) dynamics in GFP-tubulin transfected human MCF7 cells assessed as microtubule growth time at 15 nM by confocal laser scanning microscopy (reference value: 0.9 +/- 0.1 min)", "format": "cell-based", "summary_of_the_method": "as §1"}, "MCF7 [8]": {"tested_on": "MCF7", "test": "Inhibition of microtubule (unknown origin) dynamics in GFP-tubulin transfected human MCF7 cells assessed as decrease in microtubule shortening length at 15 nM by confocal laser scanning microscopy relative to control", "format": "cell-based", "summary_of_the_method": "as §2"}, "MCF7 [9]": {"tested_on": "MCF7", "test": "Inhibition of microtubule (unknown origin) dynamics in GFP-tubulin transfected human MCF7 cells assessed as decrease in microtubule growth at 15 nM by confocal laser scanning microscopy relative to control", "format": "cell-based", "summary_of_the_method": "as §2"}, "HeLa [10]": {"tested_on": "HeLa", "test": "Induction of mitotic microtubule depolymerization in human HeLa cells at 30 nM after 24 hrs by Hoechst 33258 dye-based fluorescence microscopy", "format": "cell-based"}, "HeLa [11]": {"tested_on": "HeLa", "test": "Induction of mitotic microtubule depolymerization in human HeLa cells at 7 nM after 24 hrs by Hoechst 33258 dye-based fluorescence microscopy relative to control", "format": "cell-based"}, "HeLa [12]": {"tested_on": "HeLa", "test": "Antimitotic activity in human HeLa cells assessed as increase in phosphohistone H3 (Ser10) positive cell population after 24 hrs by fluorescence microscopic analysis", "format": "functional, cell-based"}, "HeLa [13]": {"tested_on": "HeLa", "test": "Inhibition of mitosis in human HeLa cells assessed as mitotic index ratio at 30 nM after 48 hrs by Hoechst 33258 DNA staining assay (reference value: 3)", "format": "functional", "summary_of_the_method": "(§3)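 HeLa cells were treated with vehicle or 7, 15 or 30 nM compound for 24 or 48 h. DNA was stained with Hoechst 33258, and mitotic cells were counted by fluorescence microscopy to give the mitotic index, compared against vehicle-treated cells.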"}, "HeLa [14]": {"tested_on": "HeLa", "test": "Inhibition of mitosis in human HeLa cells assessed as mitotic index ratio at 7 nM after 24 hrs by Hoechst 33258 DNA staining assay (reference value: 3.2)", "format": "functional", "summary_of_the_method": "as §3"}, "HeLa [15]": {"tested_on": "HeLa", "test": "Cell cycle arrest in human HeLa cells assessed as accumulation at G2/M phase at 30 nM after 24 hrs by propidium iodide staining-based flow cytometry (reference value: 4%)", "format": "functional"}, "MCF7 [16]": {"tested_on": "MCF7", "test": "Cytotoxicity against human MCF7 cells after 24 to 48 hrs by trypan blue assay", "format": "functional, cell-based", "summary_of_the_method": "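Cells were seeded at 1 × 10^5 cells/mL, grown 24 h at 37 °C in 5% CO2, then given vehicle (0.1% DMSO) or 1–80 nM for a further 24 or 48 h. Attached plus floating cells were counted after trypan blue staining. Percent inhibition was plotted against concentration to give IC50. Average of three independent experiments.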"}, "Homo sapiens [17]": {"species": "Homo sapiens", "test": "Inhibition of microtubule (unknown origin) GTPase activity using GTP as substrate assessed as reduction of inorganic phosphate release incubated for 10 mins prior to substrate addition measured after 10 mins by ammonium molybdate malachite green assay", "summary_of_the_method": "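GTP (1 mM) was added and the mixture polymerized at 37 °C for 10 min. Reactions were stopped with perchloric acid, and released phosphate was measured by ammonium molybdate–malachite green.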"}, "Tubulin (Homo sapiens)": {"molecular_target": "Tubulin (Homo sapiens) (UniProt P68371+Q9H4B7+P0DPH7+P68366+Q13509+Q71U36+P04350+Q3ZCM7+P07437+P68363+Q9BQE3+Q6PEY2+Q13885+Q9BVA1+Q9BUF5)", "test": "Induction of tubulin (unknown origin) dimer aggregation at 10 uM after 20 mins by transmission electron microscopy", "format": "protein-complex assay", "summary_of_the_method": "(§4)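 Goat brain tubulin (10 μM) was preincubated with 5 or 10 μM on ice for 20 min, then polymerized with 1 mM GTP at 37 °C in glutamate assembly buffer. Polymers were fixed in 0.5% glutaraldehyde, negatively stained with 2% uranyl acetate, and imaged by transmission EM.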"}, "Homo sapiens [18]": {"species": "Homo sapiens", "test": "Inhibition of microtubule (unknown origin) assembly at 5 uM after 20 mins by transmission electron microscopy", "summary_of_the_method": "as §4"}, "Tubulin (Capra hircus)": {"tested_on": "Tubulin (Capra hircus)", "test": "Inhibition of goat brain microtubule GTPase activity using GTP as substrate assessed as reduction of inorganic phosphate release at 2 uM incubated for 10 mins prior to substrate addition measured after 10 mins by ammonium molybdate malachite green assay relative to control"}}, "note": "Calls of active or inactive are those of the source. The rule behind the calls is not given here.", "data": [{"smiles": "CC[C@H](C)[C@@H]([C@@H](CC(=O)NC[C@H]1O[C@H](C(=O)NCCc2ccccc2)[C@@H](OC)[C@@H]1OC)OC)N(C)C(=O)[C@@H](NC(=O)[C@@H](NC)C(C)C)C(C)C", "values": [{"measurement": "inhibition", "setting": "Homo sapiens [1]", "value": 13, "unit": "%"}, {"measurement": "Activity", "setting": "HeLa [2]", "value": "Active"}, {"measurement": "Activity", "setting": "HeLa [3]", "value": "Active"}, {"measurement": "inhibition", "setting": "MCF7 [4]", "value": 40, "unit": "%"}, {"measurement": "inhibition", "setting": "MCF7 [5]", "value": 50, "unit": "%"}, {"measurement": "inhibition", "setting": "MCF7 [6]", "value": 50, "unit": "%"}, {"measurement": "TIME", "setting": "MCF7 [7]", "value": 0.00833, "unit": "h"}, {"measurement": "inhibition", "setting": "MCF7 [8]", "value": 44, "unit": "%"}, {"measurement": "inhibition", "setting": "MCF7 [9]", "value": 31, "unit": "%"}, {"measurement": "Activity", "setting": "HeLa [10]", "value": "Active"}, {"measurement": "Activity", "setting": "HeLa [11]", "value": "inactive"}, {"measurement": "Activity", "setting": "HeLa [12]", "value": "Dose-dependent effect"}, {"measurement": "Ratio", "setting": "HeLa [13]", "value": 16}, {"measurement": "Ratio", "setting": "HeLa [14]", "value": 6}, {"measurement": "Activity", "setting": "HeLa [15]", "value": 9, "unit": "%"}, {"measurement": "IC50", "setting": "MCF7 [16]", "value": 0.015, "unit": "µM"}, {"measurement": "inhibition", "setting": "Homo sapiens [17]", "value": "Dose-dependent effect"}, {"measurement": "Activity", "setting": "Tubulin (Homo sapiens)", "value": "Active"}, {"measurement": "inhibition", "setting": "Homo sapiens [18]", "value": "Active"}, {"measurement": "inhibition", "setting": "Tubulin (Capra hircus)", "value": 17, "unit": "%"}]}]}
